In assay [1] the test system is Rattus norvegicus. In words: Antidiabetic activity in sucrose loaded Sprague-Dawley rat model assessed as reduction in blood glucose level at 100 mg/kg. Type of assay: functional. Further details: scale not given: the % may be the effect or the level left.
For assay [2], the system named is Rattus norvegicus. In words: Antidiabetic activity in streptozotocin-induced diabetic Sprague-Dawley rat model assessed as reduction in blood glucose level at 100 mg/kg. It counts as functional. Further details: scale not given: the % may be the effect or the level left. A digest of the protocol:
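Streptozotocin-induced diabetic rats received compound, vehicle or metformin as reference standard. Blood glucose was monitored before dosing and up to 24 h after administration. Activity is expressed as percent sugar-lowering effect.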

Assay [3] has as its target T1, Tyrosine-protein phosphatase non-receptor type 1 (Homo sapiens) (UniProt P18031).
T1 sequence (whole entry): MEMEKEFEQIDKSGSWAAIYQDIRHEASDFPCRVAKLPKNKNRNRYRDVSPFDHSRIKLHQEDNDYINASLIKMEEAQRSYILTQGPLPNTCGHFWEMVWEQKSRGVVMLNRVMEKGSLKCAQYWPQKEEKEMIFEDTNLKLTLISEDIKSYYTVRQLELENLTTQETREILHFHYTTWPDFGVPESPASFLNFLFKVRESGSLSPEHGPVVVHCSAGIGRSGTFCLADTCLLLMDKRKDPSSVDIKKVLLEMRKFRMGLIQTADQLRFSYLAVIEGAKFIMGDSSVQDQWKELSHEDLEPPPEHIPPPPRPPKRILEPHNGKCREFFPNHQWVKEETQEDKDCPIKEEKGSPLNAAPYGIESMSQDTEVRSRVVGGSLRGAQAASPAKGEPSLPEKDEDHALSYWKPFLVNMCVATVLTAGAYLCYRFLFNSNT
In words: Inhibition of PTP1B at 100 uM. The gist of the method:
(§1)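 PTP1B was pre-incubated with test compound for 10 min in the reaction system, at graded doses for IC50 or at a single fixed concentration for percent inhibition. Residual activity was measured by the Goldstein method with 10 mM PNPP in 50 mM HEPES pH 7.0 containing 1 mM EDTA and DTT. Peroxovanadate served as control. The reaction was stopped with 0.1 N NaOH and read at 410 nm. p-Nitrophenolate was quantified using ε = 1.78 × 10⁴ M⁻¹ cm⁻¹.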

Assay [4] has as its target T2, Tyrosine-protein phosphatase non-receptor type 1 (Homo sapiens, UniProt P18031).
T2 sequence (P18031 whole entry): T1 sequence (whole entry)
In words: Inhibition of PTP1B. A digest of the protocol: as §1

For the compound `COc1ccc(CCNC(=O)Cc2ccccc2[N+](=O)[O-])cc1`, the Activity in assay [1] was 19.8%; in assay [2] it was 17.5%. Also, the inhibition in assay [3] is 62.5%. Further, in assay [4], the IC50 stood at 87 µM.

In the case of `CN(C)C(=N)NC(=N)N` [METFORMIN], the Activity is reported as 27.2% in assay [1] and 23.9% in assay [2].

For the compound `COc1ccc(CCNC(=O)Cc2cccc3ccccc23)cc1`, the Activity in assay [1] was 25.1%; in assay [2], 24.1%. In addition, the inhibition in assay [3] amounted to 76.9%. The IC50 in assay [4] stood at 69 µM.

For the compound `COc1ccc(CCNC(=O)COc2ccccc2)cc1`, the Activity in assay [1] was 24.6%; in assay [2], 20.6%. This compound showed an inhibition in assay [3] of 68.2%. In assay [4], this compound returned an IC50 of 71 µM.

The record behind these values is ChEMBL document CHEMBL1153956, “Synthesis of protein tyrosine phosphatase 1B inhibitors: model validation and docking studies” (Bioorg Med Chem Lett, 2009).
